{"source": "ChEMBL document CHEMBL4689842", "about": "“EUbOPEN Chemogenomics Library wave 1” (2021)", "tested_on": "Fibroblast", "test": "Multiplex assay against human fibroblast", "assay_type": "toxicity, cell-based", "outline": "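Hoechst33342, BioTracker Green Microtubule Cytoskeleton Dye, MitoTracker Red and Annexin V Alexa Fluor 680 were added to live cells at seeding, and imaging on a CQ1 microscope at 37°C and 5% CO2 followed compound addition. Gating by CellPathfinder machine learning separated cells into Hoechst high-intensity objects or normal cells, then normal cells into healthy, pyknosed or fragmented nuclei, then pyknosed cells into mitotic or apoptotic. Per cents of healthy-nucleus cells are reported for the tubulin, mitochondrial-mass and membrane-permeability phenotypes.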", "key": {"[1]": {"conditions": "12 h, 1 µM, compound concentration 1 uM, replicate 1"}, "[2]": {"conditions": "12 h, 1 µM, compound concentration 1 uM, replicate 2"}, "[3]": {"conditions": "12 h, 10 µM, compound concentration 10 uM, replicate 1"}, "[4]": {"conditions": "12 h, 10 µM, compound concentration 10 uM, replicate 2"}, "[5]": {"conditions": "24 h, 1 µM, compound concentration 1 uM, replicate 1"}, "[6]": {"conditions": "24 h, 1 µM, compound concentration 1 uM, replicate 2"}, "[7]": {"conditions": "24 h, 10 µM, compound concentration 10 uM, replicate 1"}, "[8]": {"conditions": "24 h, 10 µM, compound concentration 10 uM, replicate 2"}, "[9]": {"conditions": "48 h, 10 µM, compound concentration 10 uM, replicate 1"}, "[10]": {"conditions": "48 h, 10 µM, compound concentration 10 uM, replicate 2"}}, "note": "Where “and” joins values, the source holds several entries; their conditions need not be identical. Equal entries are not always repeated.", "data": [{"molecule": "NC(=O)Nc1cc(-c2cccc(F)c2)sc1C(=O)N[C@H]1CCCNC1", "note": "[AZD-7762]", "values": [{"measurement": "Population Apoptotic (%)", "setting": "[1]", "value": 69, "unit": "%"}, {"measurement": "Population Fragmented Nuclei (%)", "setting": "[1]", "value": 20, "unit": "%"}, {"measurement": "Population Healthy Nuclei (%)", "setting": "[1]", "value": 62, "unit": "%"}, {"measurement": "Population Hoechst High Intensity Objects (%)", "setting": "[1]", "value": 14, "unit": "%"}, {"measurement": "Population Membrane Permeable-Phenotype (%)", "setting": "[1]", "value": 8, "unit": "%"}, {"measurement": "Population Mitochondria Different-Phenotype (%)", "setting": "[1]", "value": 0, "unit": "%"}, {"measurement": "Population Mitotic Cells (%)", "setting": "[1]", "value": 30, "unit": "%"}, {"measurement": "Population Normal (%)", "setting": "[1]", "value": 85, "unit": "%"}, {"measurement": "Population Pyknosed Nuclei (%)", "setting": "[1]", "value": 17, "unit": "%"}, {"measurement": "Population Tubulin-Different-Phenotype (%)", "setting": "[1]", "value": 1, "unit": "%"}, {"measurement": "Total Cell Count", "setting": "[1]", "value": 226}, {"measurement": "Population Apoptotic (%)", "setting": "[2]", "value": 60, "unit": "%"}, {"measurement": "Population Fragmented Nuclei (%)", "setting": "[2]", "value": 42, "unit": "%"}, {"measurement": "Population Healthy Nuclei (%)", "setting": "[2]", "value": 49, "unit": "%"}, {"measurement": "Population Hoechst High Intensity Objects (%)", "setting": "[2]", "value": 29, "unit": "%"}, {"measurement": "Population Membrane Permeable-Phenotype (%)", "setting": "[2]", "value": 16, "unit": "%"}, {"measurement": "Population Mitochondria Different-Phenotype (%)", "setting": "[2]", "value": 3, "unit": "%"}, {"measurement": "Population Mitotic Cells (%)", "setting": "[2]", "value": 40, "unit": "%"}, {"measurement": "Population Normal (%)", "setting": "[2]", "value": 70, "unit": "%"}, {"measurement": "Population Pyknosed Nuclei (%)", "setting": "[2]", "value": 8, "unit": "%"}, {"measurement": "Population Tubulin-Different-Phenotype (%)", "setting": "[2]", "value": 13, "unit": "%"}, {"measurement": "Total Cell Count", "setting": "[2]", "value": 87}, {"measurement": "Population Apoptotic (%)", "setting": "[3]", "value": "73% and 68%"}, {"measurement": "Population Fragmented Nuclei (%)", "setting": "[3]", "value": "47% and 34%"}, {"measurement": "Population Healthy Nuclei (%)", "setting": "[3]", "value": "35% and 51%"}, {"measurement": "Population Hoechst High Intensity Objects (%)", "setting": "[3]", "value": "16% and 18%"}, {"measurement": "Population Membrane Permeable-Phenotype (%)", "setting": "[3]", "value": "6% and 7%"}, {"measurement": "Population Mitochondria Different-Phenotype (%)", "setting": "[3]", "value": 3, "unit": "%"}, {"measurement": "Population Mitotic Cells (%)", "setting": "[3]", "value": "26% and 31%"}, {"measurement": "Population Normal (%)", "setting": "[3]", "value": "83% and 81%"}, {"measurement": "Population Pyknosed Nuclei (%)", "setting": "[3]", "value": "17% and 14%"}, {"measurement": "Total Cell Count", "setting": "[3]", "value": "106 and 295"}, {"measurement": "Population Apoptotic (%)", "setting": "[4]", "value": "46% and 44%"}, {"measurement": "Population Fragmented Nuclei (%)", "setting": "[4]", "value": "22% and 60%"}, {"measurement": "Population Healthy Nuclei (%)", "setting": "[4]", "value": "25% and 27%"}, {"measurement": "Population Membrane Permeable-Phenotype (%)", "setting": "[4]", "value": "21% and 20%"}, {"measurement": "Population Mitotic Cells (%)", "setting": "[4]", "value": "53% and 55%"}, {"measurement": "Population Normal (%)", "setting": "[4]", "value": "94% and 67%"}, {"measurement": "Population Tubulin-Different-Phenotype (%)", "setting": "[4]", "value": "21% and 35%"}, {"measurement": "Total Cell Count", "setting": "[4]", "value": "79 and 110"}, {"measurement": "Population Apoptotic (%)", "setting": "[5]", "value": 61, "unit": "%"}, {"measurement": "Population Fragmented Nuclei (%)", "setting": "[5]", "value": 25, "unit": "%"}, {"measurement": "Population Healthy Nuclei (%)", "setting": "[5]", "value": 62, "unit": "%"}, {"measurement": "Population Hoechst High Intensity Objects (%)", "setting": "[5]", "value": 14, "unit": "%"}, {"measurement": "Population Membrane Permeable-Phenotype (%)", "setting": "[5]", "value": 11, "unit": "%"}, {"measurement": "Population Mitochondria Different-Phenotype (%)", "setting": "[5]", "value": 1, "unit": "%"}, {"measurement": "Population Mitotic Cells (%)", "setting": "[5]", "value": 38, "unit": "%"}, {"measurement": "Population Normal (%)", "setting": "[5]", "value": 85, "unit": "%"}, {"measurement": "Population Pyknosed Nuclei (%)", "setting": "[5]", "value": 12, "unit": "%"}, {"measurement": "Population Tubulin-Different-Phenotype (%)", "setting": "[5]", "value": 2, "unit": "%"}, {"measurement": "Total Cell Count", "setting": "[5]", "value": 238}, {"measurement": "Population Apoptotic (%)", "setting": "[6]", "value": 0, "unit": "%"}, {"measurement": "Population Fragmented Nuclei (%)", "setting": "[6]", "value": 40, "unit": "%"}, {"measurement": "Population Healthy Nuclei (%)", "setting": "[6]", "value": 60, "unit": "%"}, {"measurement": "Population Hoechst High Intensity Objects (%)", "setting": "[6]", "value": 26, "unit": "%"}, {"measurement": "Population Membrane Permeable-Phenotype (%)", "setting": "[6]", "value": 10, "unit": "%"}, {"measurement": "Population Mitochondria Different-Phenotype (%)", "setting": "[6]", "value": 0, "unit": "%"}, {"measurement": "Population Mitotic Cells (%)", "setting": "[6]", "value": 0, "unit": "%"}, {"measurement": "Population Normal (%)", "setting": "[6]", "value": 73, "unit": "%"}, {"measurement": "Population Pyknosed Nuclei (%)", "setting": "[6]", "value": 0, "unit": "%"}, {"measurement": "Population Tubulin-Different-Phenotype (%)", "setting": "[6]", "value": 10, "unit": "%"}, {"measurement": "Total Cell Count", "setting": "[6]", "value": 68}, {"measurement": "Population Apoptotic (%)", "setting": "[7]", "value": "37% and 82%"}, {"measurement": "Population Fragmented Nuclei (%)", "setting": "[7]", "value": "47% and 41%"}, {"measurement": "Population Healthy Nuclei (%)", "setting": "[7]", "value": "44% and 47%"}, {"measurement": "Population Hoechst High Intensity Objects (%)", "setting": "[7]", "value": "27% and 14%"}, {"measurement": "Population Mitochondria Different-Phenotype (%)", "setting": "[7]", "value": "4% and 0%"}, {"measurement": "Population Normal (%)", "setting": "[7]", "value": "72% and 85%"}, {"measurement": "Population Pyknosed Nuclei (%)", "setting": "[7]", "value": "8% and 10%"}, {"measurement": "Total Cell Count", "setting": "[7]", "value": "129 and 316"}, {"measurement": "Population Apoptotic (%)", "setting": "[8]", "value": "57% and 92%"}, {"measurement": "Population Healthy Nuclei (%)", "setting": "[8]", "value": "32% and 16%"}, {"measurement": "Population Hoechst High Intensity Objects (%)", "setting": "[8]", "value": "29% and 20%"}, {"measurement": "Population Membrane Permeable-Phenotype (%)", "setting": "[8]", "value": 100, "unit": "%"}, {"measurement": "Population Normal (%)", "setting": "[8]", "value": "70% and 80%"}, {"measurement": "Population Pyknosed Nuclei (%)", "setting": "[8]", "value": 66, "unit": "%"}, {"measurement": "Total Cell Count", "setting": "[8]", "value": "115 and 75"}, {"measurement": "Population Apoptotic (%)", "setting": "[9]", "value": 25, "unit": "%"}, {"measurement": "Population Fragmented Nuclei (%)", "setting": "[9]", "value": 59, "unit": "%"}, {"measurement": "Population Healthy Nuclei (%)", "setting": "[9]", "value": 36, "unit": "%"}, {"measurement": "Population Hoechst High Intensity Objects (%)", "setting": "[9]", "value": 31, "unit": "%"}, {"measurement": "Population Membrane Permeable-Phenotype (%)", "setting": "[9]", "value": 17, "unit": "%"}, {"measurement": "Population Mitochondria Different-Phenotype (%)", "setting": "[9]", "value": 4, "unit": "%"}, {"measurement": "Population Mitotic Cells (%)", "setting": "[9]", "value": 75, "unit": "%"}, {"measurement": "Population Normal (%)", "setting": "[9]", "value": 68, "unit": "%"}, {"measurement": "Population Pyknosed Nuclei (%)", "setting": "[9]", "value": 3, "unit": "%"}, {"measurement": "Population Tubulin-Different-Phenotype (%)", "setting": "[9]", "value": 24, "unit": "%"}, {"measurement": "Total Cell Count", "setting": "[9]", "value": 162}, {"measurement": "Population Apoptotic (%)", "setting": "[10]", "value": 100, "unit": "%"}, {"measurement": "Population Healthy Nuclei (%)", "setting": "[10]", "value": 37, "unit": "%"}, {"measurement": "Population Hoechst High Intensity Objects (%)", "setting": "[10]", "value": 13, "unit": "%"}, {"measurement": "Population Mitochondria Different-Phenotype (%)", "setting": "[10]", "value": 2, "unit": "%"}, {"measurement": "Population Mitotic Cells (%)", "setting": "[10]", "value": 0, "unit": "%"}, {"measurement": "Population Normal (%)", "setting": "[10]", "value": 86, "unit": "%"}, {"measurement": "Population Pyknosed Nuclei (%)", "setting": "[10]", "value": 2, "unit": "%"}, {"measurement": "Population Tubulin-Different-Phenotype (%)", "setting": "[10]", "value": 14, "unit": "%"}, {"measurement": "Total Cell Count", "setting": "[10]", "value": 126}]}]}
